Assay results: ChEMBL document CHEMBL1145518, “Potent immune-modulating and anticancer effects of NKT cell stimulatory glycolipids” (2007)
Calls of active or inactive are those of the source. The calls are words filed in the database; no cut-off is given here.

Tests used:
NKT = assay: Stimulation of cell expansion of human invariant CD161+/ Valpha24+/ CD56+/ CD3+ NKT cells by flow cytometry method; type: functional, cell-based
Summary of the method: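 CD56+ NK/NKT mixtures (2 × 10^6) were isolated from human leukopaks with anti-CD56 microbeads. They were cocultured with 4 × 10^5 autologous immature CD14+ DCs pulsed with glycolipid at 3 μg/ml, or with 0.3% DMSO, on day 2 for 18 h. Suspension cells were then transferred and kept in 100 units/ml IL-2 with fresh medium every 3 days. On day 9, CD161+/Vα24TCR+ cells were gated by flow cytometry and total Vα24i NKT cells counted. Triplicates, mean ± SD.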

Mus musculus [1] = assay: Induction of GM-CSF secretion in BALB/c mouse serum at 2 ug, iv after 2 hrs relative to control; type: functional
Summary of the method: (§1)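 BALB/c mice received an i.v. injection of 100 μl of glycolipid diluted to 20 μg/ml in saline from DMSO stock, with 1% DMSO as vehicle. Serum cytokines/chemokines were measured at 2 and 18 h after injection.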

HeLa = assay: Activation of TCR in human HeLa cells overexpressing CD1d assessed as increase in ERK1/2 phosphorylation; type: cell-based
Summary of the method: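 Human HeLa, HeLa-CD1d or autologous immature DCs were loaded with glycolipid at 10 μg/ml, or DMSO, for 2 h. Then 3 × 10^5 naïve CD161+/CD3+ NKT cells were added; these were bead-isolated and kept in 100 units/ml IL-2. After 5–10 min the cells were washed and lysed at 4°C. Phospho-CD3ε, ERK1/2 (Thr-185/Tyr-187) and CREB (Ser-133) were read by Luminex bead assay as median fluorescence normalized to total protein, expressed as fold over 1% DMSO.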

[2] = Induction of IL12p40 secretion in human CD161+ CD3+ NKT cells at 10 ug/ml after 18 hrs relative to basal level; type: functional
Summary of the method: (§2)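 Human Vα24i NKT cell lines were expanded for 10 days on irradiated (3,000 rad) autologous immature DCs with 10 units/ml IL-2. The cells (1 × 10^5) were cocultured with 5 × 10^4 irradiated immature CD14+ DCs plus glycolipid at 10 μg/ml. Supernatants were collected at 18 h and read on a 22-plex Luminex bead panel. Triplicates, mean ± SD.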

Mus musculus [3] = assay: Induction of TNFalpha secretion in BALB/c mouse serum at 2 ug, iv after 18 hrs relative to control; type: functional; summary of the method: as §1
Mus musculus [4] = assay: Activation of B cells in BALB/c mouse at 2 ug, iv after 72 hrs by flow cytometry; type: functional, organism-based
Mus musculus [5] = assay: Induction of MIPbeta secretion in BALB/c mouse serum at 2 ug, iv after 2 hrs relative to control; type: functional; summary of the method: as §1
[6] = Induction of IL4 secretion in human CD161+ CD3+ NKT cells at 10 ug/ml after 18 hrs relative to basal level; type: functional; summary of the method: as §2
[7] = Induction of IL3 secretion in human CD161+ CD3+ NKT cells at 10 ug/ml after 18 hrs relative to basal level; type: functional; summary of the method: as §2
[8] = Induction of RANTES secretion in human CD161+ CD3+ NKT cells at 10 ug/ml after 18 hrs relative to basal level; type: functional; summary of the method: as §2
[9] = Induction of IL8 secretion in human CD161+ CD3+ NKT cells at 10 ug/ml after 18 hrs relative to basal level; type: functional; summary of the method: as §2
[10] = Promotion of maturation of human dendritic cells assessed as increase in CD83 expression at 3 ug/ml after 48 hrs; type: functional, cell-based; conditions: Dendritic cell
Summary of the method: (§3)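 Immature DCs were derived from leukopak CD14+ cells by 2 days in 300 units/ml GM-CSF plus 100 units/ml IL-4. DCs (2 × 10^6) were incubated with glycolipid at 3 μg/ml or vehicle for 48 h. Surface CD40, CD80, CD83, CD86 and HLA-DR were measured by flow cytometry as mean fluorescence intensity.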

[11] = Promotion of maturation of human dendritic cells assessed as increase in HLA-DR expression at 3 ug/ml after 48 hrs; type: functional, cell-based; conditions: Dendritic cell; summary of the method: as §3
[12] = Promotion of maturation of human dendritic cells assessed as increase in CD80 expression at 3 ug/ml after 48 hrs; type: functional, cell-based; conditions: Dendritic cell; summary of the method: as §3
[13] = Promotion of maturation of human dendritic cells assessed as increase in CD86 expression at 3 ug/ml after 48 hrs; type: functional, cell-based; conditions: Dendritic cell; summary of the method: as §3
Mus musculus [14] = assay: Activation of natural killer cells in BALB/c mouse at 2 ug, iv after 72 hrs by flow cytometry; type: functional, organism-based
Summary of the method: (§4)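 BALB/c mice (n = 4/group) were given 100 μl of glycolipid at 20 μg/ml in saline i.v., or 100 μl of 1% DMSO. Spleens were harvested after 72 h and splenocyte subsets counted by flow cytometry: mature DCs as CD11c+/CD80+/CD86+, activated NK as U5A2-13Ag+/CD3−/CD69+, activated NKT as U5A2-13Ag+/CD3+/CD69+. Assays were run in duplicate, mean ± SD.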

[15] = Promotion of maturation of human dendritic cells assessed as increase in CD40 expression at 3 ug/ml after 48 hrs; type: functional, cell-based; conditions: Dendritic cell; summary of the method: as §3
Mus musculus [16] = assay: Activation of NKT cells in BALB/c mouse at 2 ug, iv after 72 hrs by flow cytometry; type: functional, organism-based; summary of the method: as §4

| Structure (SMILES) | Activity (NKT) | Activity (Mus musculus [1]) | Activity (HeLa) | Activity [2] | Activity (Mus musculus [3]) | Activity (Mus musculus [4]) | Activity (Mus musculus [5]) | Activity [6] | Activity [7] | Activity [8] | Activity [9] | Activity [10] | Activity [11] | Activity [12] | Activity [13] | Activity (Mus musculus [14]) | Activity [15] | Activity (Mus musculus [16]) |
| --- | --- | --- | --- | --- | --- | --- | --- | --- | --- | --- | --- | --- | --- | --- | --- | --- | --- | --- |
| CCCCCCCCCCCCCCCCCCCCCCCCCC(=O)N[C@@H](CO[C@H]1O[C@H](CO)[C@H](O)[C@H](O)[C@H]1O)[C@H](O)[C@H](O)CCCCCCCCCCCCCC [RGI-7000] | Active | 13.1 | 6.6 | 1.4 | 51 | Active | 3.6 | 3.9 | 1.9 | 1.6 | 1.7 | – | – | – | – | – | – | – |
| CCCCCCCCCCCCCCCCCCCCCCCCCC(=O)N[C@@H](CO[C@H]1O[C@H](CO)[C@H](O)[C@H](O)[C@H]1O)[C@H](O)[C@H](O)CCc1ccccc1 | – | 7.9 | 6.6 | 1.8 | 2.3 | – | 5.3 | 2.7 | 1.7 | 2.5 | 3 | Active | Active | Active | Active | Active | Active | Active |
